Source: ChEMBL document CHEMBL1135573, “New stereocontrolled synthesis and biological evaluation of 5-(1'-hydroxyalkyl)-3-methylidenetetrahydro-2-furanones as potential cytotoxic agents” (J Med Chem, 2002)

Legend:
[1] = system: HL-60; assay: Compound was evaluated for in vitro cytotoxic activity against human HL-60 leukemia cell line; type: functional, cell-based
[2] = system: L1210; assay: Compound was evaluated for in vitro cytotoxic activity against mouse L-1210 leukemia cell line; type: functional, cell-based
[3] = Partition coefficient (logP); type: physicochemical; settings: octanol/water
Procedure, shortened: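 log P (1-octanol/water) computed with a standard software package. For one analogue it was also measured by a spectrophotometric method.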

logP [3] | Compound | IC50 ([1]; Homo sapiens, HL-60) | IC50 ([2]; Mus musculus, L1210) | IC50 ([2]; l1210) | IC50 ([1]; hl-60)
– | C=C1C[C@H]([C@H](C)O)OC1=O | 46.8 µM | 17.3 µM | – | –
– | C=C1C[C@H]([C@@H](O)c2ccccc2)OC1=O | 41.2 µM | 7.5 µM | – | –
1.59 | C=C1C[C@H]([C@H](O)CCC)OC1=O | 51.9 µM | 18.5 µM | – | –
1.8 | C=C1C[C@H]([C@H](O)c2ccccc2)OC1=O | 36.4 µM | 6.9 µM | 8 µM | –
0.55 | C=C1C[C@H]([C@@H](C)O)OC1=O | 47.3 µM | 19.3 µM | – | –
0.44 | C=C1C[C@](C)(CO)OC1=O | 51.3 µM | 26.7 µM | – | –
– | C=C1C[C@H]([C@@H](O)CCC)OC1=O | 52.6 µM | 16.9 µM | – | –
– | CARBOPLATIN | – | – | 9.7 µM | 2.9 µM
